Source: ChEMBL document CHEMBL2401626 (J Med Chem, 2013)
Active and inactive are the calls of the source. The calls are words filed in the database; no cut-off is given here.

How the values were obtained:
[1] = target: T1, Amine oxidase [flavin-containing] A (Homo sapiens, UniProt P21397); assay: Inhibition of human recombinant MAOA using p-tyramine as substrate incubated for 15 mins prior to substrate addition measured after 20 mins by fluorescence plate reader analysis
T1 sequence (P21397 whole entry): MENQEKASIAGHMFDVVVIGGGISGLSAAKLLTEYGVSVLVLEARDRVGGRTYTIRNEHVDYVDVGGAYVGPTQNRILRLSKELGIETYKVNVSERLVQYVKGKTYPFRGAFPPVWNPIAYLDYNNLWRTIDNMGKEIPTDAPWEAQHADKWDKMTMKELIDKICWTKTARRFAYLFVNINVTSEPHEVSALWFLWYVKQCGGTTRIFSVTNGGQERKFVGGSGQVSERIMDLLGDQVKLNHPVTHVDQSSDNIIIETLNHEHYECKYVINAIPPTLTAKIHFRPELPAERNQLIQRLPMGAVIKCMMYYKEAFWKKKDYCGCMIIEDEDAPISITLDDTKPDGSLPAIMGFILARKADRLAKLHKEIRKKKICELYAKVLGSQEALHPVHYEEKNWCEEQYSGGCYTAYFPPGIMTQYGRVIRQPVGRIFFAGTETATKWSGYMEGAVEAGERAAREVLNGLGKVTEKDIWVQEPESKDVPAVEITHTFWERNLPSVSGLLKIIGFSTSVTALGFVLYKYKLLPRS

Acetylcholinesterase = Acetylcholinesterase (Electrophorus electricus, UniProt O42275); assay: Inhibition of electric eel AChE using acetylthiocholine chloride as substrate preincubated for 15 mins followed by substrate addition measured every 1 min by Ellman's method
Chain of Acetylcholinesterase (O42275 whole entry): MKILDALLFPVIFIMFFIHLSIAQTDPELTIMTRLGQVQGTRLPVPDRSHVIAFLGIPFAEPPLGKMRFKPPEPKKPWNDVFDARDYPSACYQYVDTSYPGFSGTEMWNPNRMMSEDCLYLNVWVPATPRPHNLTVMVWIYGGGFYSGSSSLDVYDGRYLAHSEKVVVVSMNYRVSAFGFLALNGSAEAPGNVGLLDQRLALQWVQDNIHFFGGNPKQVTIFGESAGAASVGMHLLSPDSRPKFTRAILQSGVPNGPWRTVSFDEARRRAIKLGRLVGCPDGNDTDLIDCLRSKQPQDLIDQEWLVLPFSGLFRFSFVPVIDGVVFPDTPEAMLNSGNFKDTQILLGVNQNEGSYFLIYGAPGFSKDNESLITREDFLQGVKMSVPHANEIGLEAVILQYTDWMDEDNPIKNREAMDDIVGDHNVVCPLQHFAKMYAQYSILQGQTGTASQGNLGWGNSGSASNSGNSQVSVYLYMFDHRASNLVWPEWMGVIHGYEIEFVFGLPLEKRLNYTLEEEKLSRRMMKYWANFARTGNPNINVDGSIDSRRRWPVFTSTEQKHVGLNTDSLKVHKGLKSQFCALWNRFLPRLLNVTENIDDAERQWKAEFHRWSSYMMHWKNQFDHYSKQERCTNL
Summary of the method: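 Ellman method in 0.1 M potassium phosphate buffer, pH 8.0, 1 mL assay containing DTNB and thiocholine substrate (each 50 μL of 0.01 M stock). Enzyme (AChE stock 2.0 units/mL) preincubated with compound 15 min at 37 °C, then substrate added. A412 read at 1 min intervals at 37 °C. Each concentration in triplicate. IC50 from at least three experiments.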

Mus musculus = assay: Acute toxicity in KM mouse at 677 to 2000 mg/kg, po after 14 days; assay type: organism-based; design: dose 677-2000 mg/kg, route oral; conditions: in vivo, 336 h
Summary of the method: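 Male KM mice (22 days, 18−20 g), fasted overnight with free access to water, n = 5 per group; single oral dose of 0, 677, 1333 or 2000 mg/kg suspended in 0.5% CMC-Na. Watched continuously for 4 h, intermittently for 24 h, then occasionally to day 14 for behaviour and mortality; killed day 14, heart, liver and kidneys examined macroscopically.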

[2] = Cytotoxicity against human SH-SY5Y cells assessed as cell viability at 10 uM after 24 hrs by MTT assay; assay type: cell-based
Summary of the method: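 SH-SY5Y cells seeded 5 × 10^4/well, then exposed to compound for 24 h at 37 °C. MTT (0.5 mg/mL final) added for 4 h; formazan dissolved in DMSO and read at 570 nm. Viability is treated/untreated absorbance × 100, each corrected for zero-day control. Three independent experiments in sextuplicate.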

[3] = target: Amyloid-beta precursor protein (Homo sapiens, UniProt P05067)
Chain of Amyloid-beta precursor protein (P05067 whole entry): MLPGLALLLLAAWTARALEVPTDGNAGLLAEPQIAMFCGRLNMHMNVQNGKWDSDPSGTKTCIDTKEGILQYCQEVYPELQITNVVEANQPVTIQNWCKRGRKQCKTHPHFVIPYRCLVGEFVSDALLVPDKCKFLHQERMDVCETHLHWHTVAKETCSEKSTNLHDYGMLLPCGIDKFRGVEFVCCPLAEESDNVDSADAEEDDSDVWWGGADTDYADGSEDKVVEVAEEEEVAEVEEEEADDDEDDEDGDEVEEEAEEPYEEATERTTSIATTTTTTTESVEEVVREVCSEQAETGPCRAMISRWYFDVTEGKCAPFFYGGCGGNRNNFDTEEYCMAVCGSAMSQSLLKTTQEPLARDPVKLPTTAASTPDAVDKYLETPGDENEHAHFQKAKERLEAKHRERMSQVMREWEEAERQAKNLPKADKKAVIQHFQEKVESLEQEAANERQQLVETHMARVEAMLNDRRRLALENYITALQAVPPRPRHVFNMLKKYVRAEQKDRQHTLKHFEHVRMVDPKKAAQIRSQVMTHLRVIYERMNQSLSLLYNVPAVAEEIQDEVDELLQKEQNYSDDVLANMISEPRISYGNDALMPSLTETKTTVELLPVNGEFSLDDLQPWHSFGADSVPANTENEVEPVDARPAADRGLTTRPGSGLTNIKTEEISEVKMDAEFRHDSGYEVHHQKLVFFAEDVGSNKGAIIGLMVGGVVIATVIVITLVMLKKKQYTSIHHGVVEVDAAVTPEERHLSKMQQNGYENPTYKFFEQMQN

Cholinesterase = Cholinesterase (Equus caballus, UniProt P81908); assay: Inhibition of equine serum BuChE using butylthiocholine chloride as substrate preincubated for 15 mins followed by substrate addition measured every 1 min by Ellman's method
Chain of Cholinesterase (P81908 whole entry): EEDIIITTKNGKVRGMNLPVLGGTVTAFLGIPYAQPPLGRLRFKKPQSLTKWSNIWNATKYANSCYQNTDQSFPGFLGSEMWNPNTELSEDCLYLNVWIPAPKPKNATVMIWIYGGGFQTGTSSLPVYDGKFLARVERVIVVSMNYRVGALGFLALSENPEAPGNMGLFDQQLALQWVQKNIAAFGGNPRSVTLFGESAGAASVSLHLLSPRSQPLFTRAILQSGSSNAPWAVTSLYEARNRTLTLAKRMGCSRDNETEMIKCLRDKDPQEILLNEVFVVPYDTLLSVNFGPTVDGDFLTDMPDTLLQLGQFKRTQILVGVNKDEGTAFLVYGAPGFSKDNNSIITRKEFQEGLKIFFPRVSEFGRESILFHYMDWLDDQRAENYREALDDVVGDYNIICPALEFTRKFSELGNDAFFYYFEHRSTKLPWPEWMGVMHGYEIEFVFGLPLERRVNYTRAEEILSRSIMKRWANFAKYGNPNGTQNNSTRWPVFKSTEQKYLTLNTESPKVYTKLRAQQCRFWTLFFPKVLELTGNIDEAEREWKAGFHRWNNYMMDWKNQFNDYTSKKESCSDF

[4] = target: T2, Amine oxidase [flavin-containing] B (Homo sapiens, UniProt P27338)
T2 sequence (P27338 whole entry): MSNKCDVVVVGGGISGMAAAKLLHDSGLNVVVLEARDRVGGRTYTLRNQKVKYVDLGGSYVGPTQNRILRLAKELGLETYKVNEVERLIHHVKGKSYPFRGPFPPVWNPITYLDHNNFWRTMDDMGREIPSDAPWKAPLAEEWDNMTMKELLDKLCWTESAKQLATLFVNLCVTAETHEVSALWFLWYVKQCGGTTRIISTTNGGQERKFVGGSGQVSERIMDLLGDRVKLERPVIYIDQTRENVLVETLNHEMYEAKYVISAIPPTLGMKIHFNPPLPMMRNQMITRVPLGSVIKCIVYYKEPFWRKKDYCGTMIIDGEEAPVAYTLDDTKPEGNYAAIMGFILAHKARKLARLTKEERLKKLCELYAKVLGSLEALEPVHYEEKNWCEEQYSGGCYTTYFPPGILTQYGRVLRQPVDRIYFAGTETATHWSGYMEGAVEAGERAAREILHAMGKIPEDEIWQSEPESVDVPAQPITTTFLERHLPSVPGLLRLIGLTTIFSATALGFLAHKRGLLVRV

SH-SY5Y = assay: Antioxidant activity in human SH-SY5Y cells assessed as decrease in t-BuOOH-induced intracellular ROS production at 5 to 20 uM incubated for 24 hrs prior to t-BuOOH challenge measured after 30 mins by DCFHDA-based fluorescence assay; assay type: functional, cell-based
Summary of the method: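 SH-SY5Y cells (DMEM, 10% FCS, 37 °C, 5% CO2) seeded 1 × 10^4/well and grown 24 h. Compound added for 24 h; Trolox control at 5, 10, 20 μM. Cells are then washed, loaded with 5 μM DCFH-DA in PBS for 30 min, and challenged with 0.1 mM t-BuOOH for 30 min. Fluorescence read at ex 485/em 535 nm. Result is % of control by formula; three independent experiments in sextuplicate.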

Compound	IC50 [1] [µM]	IC50 (Acetylcholinesterase) [µM]	Activity (Mus musculus)	Activity [2]	IC50 [3] [µM]	IC50 (Cholinesterase) [µM]	IC50 [4] [µM]	Activity (SH-SY5Y)
COc1cc(/C=C/c2ccc(NCc3cc(N(C)C)ccc3O)cc2)cc(OC)c1	8.19	36	Non-toxic	Non-toxic	7.56	> 50	12.2	
CN(C)c1ccc(O)c(CNc2ccc(/C=C/c3cc(O)cc(O)c3)cc2)c1	7.08	6.27		Non-toxic	6.51	21.2	14.1	
Cc1c(C)c2c(c(C)c1O)CCC(C)(C(=O)O)O2 (racemic)								Active
